Source: ChEMBL document CHEMBL3593207, “Imidazole clubbed 1,3,4-oxadiazole derivatives as potential antifungal agents” (2015)
Values after ≈ are worked out from the molar mass of the structure shown.

What was measured:
Candida tropicalis [1] = test: Antifungal activity against clinical isolates of Candida tropicalis 2029 by broth microdilution assay; format: functional
Procedure, shortened: (§1)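 CLSI M27-A3 broth microdilution. Compounds diluted to 1 mg/ml in 1% DMSO. Fluconazole (1 mg/ml) served as positive control, 1% DMSO as vehicle control, with media and culture controls. Triplicate at each concentration, repeated thrice. Inocula came from YPDA stocks subcultured in broth for 48 h at 37 °C.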

Candida albicans [2] = test: Antifungal activity against Candida albicans ATCC 10261 by broth microdilution assay; format: functional; procedure, shortened: as §1
Candida tropicalis [3] = test: Antifungal activity against Candida tropicalis ATCC 750 by broth microdilution assay; format: functional; procedure, shortened: as §1
Candida tropicalis [4] = test: Antifungal activity against clinical isolates of Candida tropicalis 2356 by broth microdilution assay; format: functional; procedure, shortened: as §1
Candida albicans [5] = test: Antifungal activity against clinical isolates of Candida albicans 2367 by broth microdilution assay; format: functional; procedure, shortened: as §1
Candida albicans [6] = test: Antifungal activity against clinical isolates of Candida albicans 2323 by broth microdilution assay; format: functional; procedure, shortened: as §1
Candida albicans [7] = test: Antifungal activity against clinical isolates of Candida albicans 2779 by broth microdilution assay; format: functional; procedure, shortened: as §1
Candida albicans [8] = test: Inhibition of ergosterol biosynthesis in Candida albicans 2779 assessed as ergosterol content at MIC after 16 hrs by spectrophotometer analysis; format: functional; design: scale not given: the % may be the effect or the level left
Procedure, shortened: (§2)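 Cells were pelleted and washed, and wet weight taken. Pellets were saponified in 25% alcoholic KOH at 85 °C for 1 h. Sterols were extracted into n-heptane/water. Ergosterol content is expressed relative to untreated control cells.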

Candida albicans [9] = test: Antifungal activity against clinical isolates of Candida albicans 2367 at MIC after 48 hrs by disc diffusion assay; format: functional
Procedure, shortened: (§3)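 Cells (10^3 cells ml−1) grown in YPD were mixed into molten agar (~40 °C) and poured into 100-mm plates. Filter discs (4 mm) were spotted with 10 µl of compound at 1/2 × MIC, MIC or 2 × MIC. Fluconazole and 1% DMSO were the controls. Plates were incubated at 37 °C for 48 h and inhibition zone diameters recorded in mm.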

Candida albicans [10] = test: Antifungal activity against clinical isolates of Candida albicans 2779 at MIC after 48 hrs by disc diffusion assay; format: functional; procedure, shortened: as §3
Candida albicans [11] = test: Inhibition of ergosterol biosynthesis in Candida albicans 2367 assessed as ergosterol content at 1/2 MIC after 16 hrs by spectrophotometer analysis; format: functional; design: scale not given: the % may be the effect or the level left; procedure, shortened: as §2
Candida albicans [12] = test: Antifungal activity against clinical isolates of Candida albicans 2323 at half MIC after 48 hrs by disc diffusion assay; format: functional; procedure, shortened: as §3
Candida albicans [13] = test: Antifungal activity against Candida albicans ATCC 10261 at MIC after 48 hrs by disc diffusion assay; format: functional; procedure, shortened: as §3
Candida albicans [14] = test: Inhibition of ergosterol biosynthesis in Candida albicans ATCC 10261 assessed as ergosterol content at MIC after 16 hrs by spectrophotometer analysis; format: functional; design: scale not given: the % may be the effect or the level left; procedure, shortened: as §2
Candida tropicalis [15] = test: Antifungal activity against Candida tropicalis ATCC 750 at MIC after 48 hrs by disc diffusion assay; format: functional; procedure, shortened: as §3
Candida albicans [16] = test: Antifungal activity against clinical isolates of Candida albicans 2323 at 2 times MIC after 48 hrs by disc diffusion assay; format: functional; procedure, shortened: as §3
Candida tropicalis [17] = test: Inhibition of ergosterol biosynthesis in Candida tropicalis 2356 assessed as ergosterol content at MIC after 16 hrs by spectrophotometer analysis; format: functional; design: scale not given: the % may be the effect or the level left; procedure, shortened: as §2
Candida albicans [18] = test: Inhibition of ergosterol biosynthesis in Candida albicans 2323 assessed as ergosterol content at 1/2 MIC after 16 hrs by spectrophotometer analysis; format: functional; design: scale not given: the % may be the effect or the level left; procedure, shortened: as §2
Candida albicans [19] = test: Antifungal activity against Candida albicans ATCC 10261 at half MIC after 48 hrs by disc diffusion assay; format: functional; procedure, shortened: as §3
Candida albicans [20] = test: Inhibition of ergosterol biosynthesis in Candida albicans 2323 assessed as ergosterol content at MIC after 16 hrs by spectrophotometer analysis; format: functional; design: scale not given: the % may be the effect or the level left; procedure, shortened: as §2
Candida tropicalis [21] = test: Antifungal activity against Candida tropicalis ATCC 750 at 2 times MIC after 48 hrs by disc diffusion assay; format: functional; procedure, shortened: as §3
Candida tropicalis [22] = test: Antifungal activity against clinical isolates of Candida tropicalis 2356 at 2 times MIC after 48 hrs by disc diffusion assay; format: functional; procedure, shortened: as §3
Candida albicans [23] = test: Antifungal activity against clinical isolates of Candida albicans 2367 at 2 times MIC after 48 hrs by disc diffusion assay; format: functional; procedure, shortened: as §3
Candida albicans [24] = test: Cytotoxicity against Candida albicans ATCC 10261 at MIC after 24 hrs by WST1 assay; format: functional
Procedure, shortened: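 Candida cells were exposed to MIC and sub-MIC levels for 24 h in microplates, then to WST-1/CEC dye for 30 min at 37 °C. Plates were shaken 1 min and the reaction stopped with 1% SDS. Formazan was read at 450 nm. % cytotoxicity = 100 × (cell control − experimental)/cell control. Triplicates, mean ± SD.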

Candida tropicalis [25] = test: Antifungal activity against clinical isolates of Candida tropicalis 2029 at MIC after 48 hrs by disc diffusion assay; format: functional; procedure, shortened: as §3
Candida tropicalis [26] = test: Inhibition of ergosterol biosynthesis in Candida tropicalis 2356 assessed as ergosterol content at 1/2 MIC after 16 hrs by spectrophotometer analysis; format: functional; design: scale not given: the % may be the effect or the level left; procedure, shortened: as §2
Candida tropicalis [27] = test: Inhibition of ergosterol biosynthesis in Candida tropicalis ATCC 750 assessed as ergosterol content at MIC after 16 hrs by spectrophotometer analysis; format: functional; design: scale not given: the % may be the effect or the level left
Procedure, shortened: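 Cells were harvested, washed, and wet pellet weight recorded. Pellets were saponified in 3 mL 25% alcoholic KOH at 85 °C for 1 h, then sterols extracted into n-heptane. Ergosterol is expressed relative to untreated control cells.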

Candida albicans [28] = test: Antifungal activity against clinical isolates of Candida albicans 2779 at 2 times MIC after 48 hrs by disc diffusion assay; format: functional; procedure, shortened: as §3
Candida albicans [29] = test: Antifungal activity against clinical isolates of Candida albicans 2367 at half MIC after 48 hrs by disc diffusion assay; format: functional; procedure, shortened: as §3
Candida tropicalis [30] = test: Antifungal activity against Candida tropicalis ATCC 750 at half MIC after 48 hrs by disc diffusion assay; format: functional; procedure, shortened: as §3
Candida tropicalis [31] = test: Antifungal activity against clinical isolates of Candida tropicalis 2356 at MIC after 48 hrs by disc diffusion assay; format: functional; procedure, shortened: as §3
Candida albicans [32] = test: Inhibition of ergosterol biosynthesis in Candida albicans 2779 assessed as ergosterol content at 1/2 MIC after 16 hrs by spectrophotometer analysis; format: functional; design: scale not given: the % may be the effect or the level left; procedure, shortened: as §2
Candida tropicalis [33] = test: Inhibition of ergosterol biosynthesis in Candida tropicalis ATCC 750 assessed as ergosterol content at 1/2 MIC after 16 hrs by spectrophotometer analysis; format: functional; design: scale not given: the % may be the effect or the level left; procedure, shortened: as §2
Candida tropicalis [34] = test: Inhibition of ergosterol biosynthesis in Candida tropicalis 2029 assessed as ergosterol content at 1/2 MIC after 16 hrs by spectrophotometer analysis; format: functional; design: scale not given: the % may be the effect or the level left; procedure, shortened: as §2
Candida tropicalis [35] = test: Cytotoxicity against Candida tropicalis ATCC 750 at MIC after 24 hrs by WST1 assay
Candida tropicalis [36] = test: Antifungal activity against clinical isolates of Candida tropicalis 2356 at half MIC after 48 hrs by disc diffusion assay; format: functional; procedure, shortened: as §3
Candida albicans [37] = test: Antifungal activity against clinical isolates of Candida albicans 2779 at half MIC after 48 hrs by disc diffusion assay; format: functional; procedure, shortened: as §3
Candida albicans [38] = test: Inhibition of ergosterol biosynthesis in Candida albicans 2367 assessed as ergosterol content at MIC after 16 hrs by spectrophotometer analysis; format: functional; design: scale not given: the % may be the effect or the level left; procedure, shortened: as §2
Candida tropicalis [39] = test: Inhibition of ergosterol biosynthesis in Candida tropicalis 2029 assessed as ergosterol content at MIC after 16 hrs by spectrophotometer analysis; format: functional; design: scale not given: the % may be the effect or the level left; procedure, shortened: as §2
Candida albicans [40] = test: Antifungal activity against clinical isolates of Candida albicans 2323 at MIC after 48 hrs by disc diffusion assay; format: functional; procedure, shortened: as §3
Candida tropicalis [41] = test: Antifungal activity against clinical isolates of Candida tropicalis 2029 at half MIC after 48 hrs by disc diffusion assay; format: functional; procedure, shortened: as §3
Candida tropicalis [42] = test: Antifungal activity against clinical isolates of Candida tropicalis 2029 at 2 times MIC after 48 hrs by disc diffusion assay; format: functional; procedure, shortened: as §3
Candida albicans [43] = test: Inhibition of ergosterol biosynthesis in Candida albicans ATCC 10261 assessed as ergosterol content at 1/2 MIC after 16 hrs by spectrophotometer analysis; format: functional; design: scale not given: the % may be the effect or the level left; procedure, shortened: as §2
Candida albicans [44] = test: Antifungal activity against Candida albicans ATCC 10261 at 2 times MIC after 48 hrs by disc diffusion assay; format: functional; procedure, shortened: as §3

Compound: CCc1ccnc(-c2nccn2Cc2nnc(Cc3ccc(C(C)C)cc3)o2)c1
- MIC (Candida tropicalis [1]): > 1000 µg/mL
- MIC (Candida albicans [2]): > 1000 µg/mL
- MIC (Candida tropicalis [3]): > 1000 µg/mL
- MIC (Candida tropicalis [4]): > 1000 µg/mL
- MIC (Candida albicans [5]): > 1000 µg/mL
- MIC (Candida albicans [6]): > 1000 µg/mL
- MIC (Candida albicans [7]): > 1000 µg/mL

Compound: CCc1ccnc(-c2nccn2Cc2nnc(-c3ccc(N)cc3)o2)c1
- Activity (Candida albicans [8]): 81%
- inhibition zone (IZ) (Candida albicans [9]): 5 mm
- MIC (Candida tropicalis [1]): 32 µg/mL (≈ 92.4 µM)
- MIC (Candida albicans [2]): 16 µg/mL (≈ 46.2 µM)
- inhibition zone (IZ) (Candida albicans [10]): 8 mm
- Activity (Candida albicans [11]): 45%
- inhibition zone (IZ) (Candida albicans [12]): 0 mm
- inhibition zone (IZ) (Candida albicans [13]): 10 mm
- MIC (Candida tropicalis [3]): 16 µg/mL (≈ 46.2 µM)
- Activity (Candida albicans [14]): 98%
- inhibition zone (IZ) (Candida tropicalis [15]): 9 mm
- inhibition zone (IZ) (Candida albicans [16]): 7 mm
- MIC (Candida tropicalis [4]): 125 µg/mL (≈ 361 µM)
- Activity (Candida tropicalis [17]): 86%
- Activity (Candida albicans [18]): 43%
- inhibition zone (IZ) (Candida albicans [19]): 7 mm
- MIC (Candida albicans [5]): 32 µg/mL (≈ 92.4 µM)
- Activity (Candida albicans [20]): 89%
- inhibition zone (IZ) (Candida tropicalis [21]): 13 mm
- inhibition zone (IZ) (Candida tropicalis [22]): 7 mm
- inhibition zone (IZ) (Candida albicans [23]): 7 mm
- Activity (Candida albicans [24]): 87.27%
- inhibition zone (IZ) (Candida tropicalis [25]): 5 mm
- Activity (Candida tropicalis [26]): 52%
- Activity (Candida tropicalis [27]): 98%
- inhibition zone (IZ) (Candida albicans [28]): 11 mm
- inhibition zone (IZ) (Candida albicans [29]): 2 mm
- inhibition zone (IZ) (Candida tropicalis [30]): 5 mm
- inhibition zone (IZ) (Candida tropicalis [31]): 4 mm
- Activity (Candida albicans [32]): 42%
- MIC (Candida albicans [6]): 32 µg/mL (≈ 92.4 µM)
- Activity (Candida tropicalis [33]): 41%
- Activity (Candida tropicalis [34]): 44%
- Activity (Candida tropicalis [35]): 80.81%
- inhibition zone (IZ) (Candida tropicalis [36]): 0 mm
- MIC (Candida albicans [7]): 64 µg/mL (≈ 185 µM)
- inhibition zone (IZ) (Candida albicans [37]): 1 mm
- Activity (Candida albicans [38]): 81%
- Activity (Candida tropicalis [39]): 84%
- inhibition zone (IZ) (Candida albicans [40]): 4 mm
- inhibition zone (IZ) (Candida tropicalis [41]): 2 mm
- inhibition zone (IZ) (Candida tropicalis [42]): 8 mm
- Activity (Candida albicans [43]): 57%
- inhibition zone (IZ) (Candida albicans [44]): 13 mm

Compound: CCc1ccnc(-c2nccn2Cc2nnc(-c3ccccc3Cl)o2)c1
- MIC (Candida tropicalis [1]): > 1000 µg/mL
- MIC (Candida albicans [2]): > 1000 µg/mL
- MIC (Candida tropicalis [3]): > 1000 µg/mL
- MIC (Candida tropicalis [4]): > 1000 µg/mL
- MIC (Candida albicans [5]): > 1000 µg/mL
- MIC (Candida albicans [6]): > 1000 µg/mL
- MIC (Candida albicans [7]): > 1000 µg/mL

Compound: CCc1ccnc(-c2nccn2Cc2nnc(COc3ccc(Cl)cc3)o2)c1
- MIC (Candida tropicalis [1]): > 1000 µg/mL
- MIC (Candida albicans [2]): > 1000 µg/mL
- MIC (Candida tropicalis [3]): > 1000 µg/mL
- MIC (Candida tropicalis [4]): > 1000 µg/mL
- MIC (Candida albicans [5]): > 1000 µg/mL
- MIC (Candida albicans [6]): > 1000 µg/mL
- MIC (Candida albicans [7]): > 1000 µg/mL

Compound: CCc1ccnc(-c2nccn2Cc2nnc(-c3ccccc3)o2)c1
- MIC (Candida tropicalis [1]): > 1000 µg/mL
- MIC (Candida albicans [2]): > 1000 µg/mL
- MIC (Candida tropicalis [3]): > 1000 µg/mL
- MIC (Candida tropicalis [4]): > 1000 µg/mL
- MIC (Candida albicans [5]): > 1000 µg/mL
- MIC (Candida albicans [6]): > 1000 µg/mL
- MIC (Candida albicans [7]): > 1000 µg/mL
